# From PubChem BioAssay AID493091 (Sanford-Burnham Center for Chemical Genomics, 2011)
# Screen size: about 340,000 compounds; about 3,000 (0.88%) were called active.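 Rule for the calls: active = inhibition above about 50% at 20 µM (limit read from the data); inactive = the rest.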 Shown is part of a subset that was picked to be rich in actives.
# Target: Carboxy-terminal domain RNA polymerase II polypeptide A small phosphatase 1 (Homo sapiens) (UniProt Q9GZU7)
# Experiment: Scp-1 phosphatase inhibitors, primary screen, biochemical, colorimetric, uHTS (AID 493091);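 note: plate controls were DMSO wells with enzyme for no effect and wells lacking enzyme for full effect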
# Conditions: Recombinant Scp1, phosphopeptide, malachite green phosphate absorbance; at 20 µM; stronger effect = higher value
# Summary of the method: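 System: SCP-1 catalytic domain; Reagent: Phospho 17-mer peptide substrate; Doses: one concentration, 20 µM, with 1.0% DMSO; Incubation: 45 min room-temperature reaction, 5 min colour, 30 min stabiliser; Signal: Phosphate-binding colour reagent, absorbance read at 630 nm.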
# Carboxy-terminal domain RNA polymerase II polypeptide A small phosphatase 1 (Homo sapiens), sequence (Q9GZU7 76-261 limits assumed): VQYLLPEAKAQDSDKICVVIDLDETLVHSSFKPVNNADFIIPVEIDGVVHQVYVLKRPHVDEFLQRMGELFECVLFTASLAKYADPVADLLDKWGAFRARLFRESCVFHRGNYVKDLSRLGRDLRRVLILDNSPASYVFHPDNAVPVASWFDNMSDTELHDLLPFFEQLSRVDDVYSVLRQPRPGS
row,Compound,inhibition
1,Cc1ccc(C)c(NC2=NCCCS2)c1,-6% (inactive)
2,O=c1[nH]c(=O)n(-c2ccc(F)cc2)c(O)c1C=NCCN1CCCCC1,-0.8% (inactive)
3,Cc1ccc(S(=O)(=O)N(C)c2ccc(C(=O)NCC3(N(C)C)CCCCC3)cc2)cc1,-2.43% (inactive)
4,CCN(CC)C(=O)Oc1ccc(NC(=O)N2CCOCC2)cc1,-3.55% (inactive)
5,O=c1[nH]c(=O)n(CCc2ccccc2)c(O)c1/C=N/N1CCOCC1,-5.04% (inactive)
6,COc1ccc(N2C(=O)/C(=C/c3ccco3)C(=O)NC2=S)cc1,92.7% (active)
7,CCN(CC)CCOC(=O)c1cc2cc(COC)ccc2o1,70.7% (active)
8,Nc1ccc(Cc2ccc(N)c(Cl)c2)cc1Cl,-6.26% (inactive)
9,CC1CNCCN1c1ccc(Cl)cc1 (stereo not given),2.17% (inactive)
10,O=C1NC(=O)N(Cc2ccco2)C(=O)/C1=C\c1ccc(-c2ccc(F)cc2)o1,5.05% (inactive)
11,CN1CCN(Cc2ccc(OC(F)(F)F)cc2)CC1,22.4% (inactive)
12,CC(=O)N(C1=NCCCS1)c1ccccc1F,-8.48% (inactive)
13,COc1cccc(N2C(=O)NC(=O)/C(=C\c3ccc([N+](=O)[O-])s3)C2=O)c1,17.3% (inactive)
14,COc1ccccc1N=Nc1c(O)[nH]c(=S)[nH]c1=O,9.19% (inactive)
15,CN(C)C(=O)Oc1ccc2c(c1)O/C(=C\c1ccccc1)C2=O,-15.9% (inactive)
16,COC(=O)C1=C(c2cc3ccccc3s2)C[C@@H]2CC[C@H]1N2C(=O)NCc1cccc2ccccc12,-7.13% (inactive)
17,O=c1[nH]c(=O)n(CCc2ccc(F)cc2)c(O)c1/C=N/N1CCCCC1,51% (active)
18,O=C(NCC(c1cccnc1)N1CCN(c2ccccc2)CC1)Oc1ccccc1 (stereo not given),-0.44% (inactive)
19,COc1ccc2c(c1)NP(=S)(c1ccccc1)N2 (stereo not given),0.52% (inactive)
20,COc1ccccc1N=C1SCCCN1C,95.3% (active)
21,O=C(O)CCn1cc(C=C2C(=O)NC(=S)NC2=O)c(-c2cccc(Br)c2)n1,69.2% (active)
22,Cc1ccc(C2CN(C)CC2C(=O)c2ccc(F)cc2)cc1 (stereo not given),2.83% (inactive)
23,O=C(Cc1ccc(Cl)cc1)NCCN1CCN(C(=O)Cc2ccc(Cl)cc2)CC1,-8.32% (inactive)
24,CSc1ccc(C(=O)C2CCCN(Cc3ccn[nH]3)C2)cc1 (stereo not given),-7.2% (inactive)
25,CC(=O)Nc1ccc(C(=O)C(Cc2ccccc2)N(C)C)cc1 (stereo not given),-12.1% (inactive)
